Test system: T. cruzi CAI/72 in BESM cells, trypomastigote emergence, microscopy
Experiment: intracellular T. cruzi clearance after withdrawal – imaging, CAI/72 strain, BESM host cells, 29-day treatment, set 2, mechanism study for T. cruzi inhibitor project, late-stage follow-up (AID 651869)
Details: hits give high values
Summary of the method: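 Measure: trypomastigote emergence timing as cidal versus static measure; assay system: bovine embryo skeletal muscle (BESM) cells infected with Trypanosoma cruzi CAI/72; timing: 24 h post-infection wash, alternate-day dosing 29 days, 20-day washout; measured by: daily light-microscopy scoring of trypomastigote emergence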

| Compound | cidality slope score |
| --- | --- |
| C[C@@H]1CN([C@@H](C)CO)C(=O)c2cccc(NC(=O)c3ccncc3)c2O[C@H]1CN(C)Cc1ccc(Oc2ccccc2)cc1 | 1100 |
| O=C(Cn1ccnc1[N+](=O)[O-])NCc1ccccc1 | 12 |
| C[C@@H]1CN([C@H](C)CO)C(=O)c2cccc(NC(=O)c3ccncc3)c2O[C@H]1CN(C)Cc1ccc(Oc2ccccc2)cc1 | 1100 |
| C[C@@H]1CN([C@@H](C)CO)C(=O)c2cccc(NC(=O)c3ccncc3)c2O[C@H]1CN(C)Cc1ccc(Cl)cc1 | 7.6 |
| C[C@H]1CN([C@@H](C)CO)C(=O)c2cccc(NC(=O)c3ccncc3)c2O[C@@H]1CN(C)Cc1ccc(Oc2ccccc2)cc1 | 1100 |
| C[C@@H]1CN([C@H](C)CO)C(=O)c2cccc(NC(=O)c3ccncc3)c2O[C@H]1CN(C)Cc1ccccc1 | 85 |
| C[C@H]1CN([C@@H](C)CO)C(=O)c2cccc(NC(=O)c3ccncc3)c2O[C@H]1CN(C)Cc1ccc(Oc2ccccc2)cc1 | 1100 |
| C[C@@H]1CN([C@@H](C)CO)C(=O)c2cccc(NC(=O)c3ccncc3)c2O[C@H]1CN(C)Cc1cccc(Cl)c1 | 75 |
| CC(C)N1C[C@@H](C)[C@H](CN(C)Cc2cccc(Oc3ccccc3)c2)Oc2c(NC(=O)c3ccncc3)cccc2C1=O | 1100 |
| C[C@H](CO)N1C[C@H](C)[C@H](CN(C)Cc2ccc(Oc3ccccc3)cc2)Oc2c(NC(=O)c3ccncc3)cccc2C1=O | 85 |

— PubChem BioAssay AID651869 (Broad Institute, 2012)
